KCNQ1 block = inhibitors of human KCNQ1 channel, primary screen, cell-based, thallium flux, high-throughput; AID 2642, 2010; Potassium voltage-gated channel subfamily KQT member 1 (Homo sapiens), P51787; B-score at 10 µM; hit rate 1.3% among 310,000; CHO-K1 KCNQ1, FluxOR thallium flux fluorescence; hits give high values;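 active = compounds whose thallium flux B-score, printed positive for inhibition, exceeds three library SD while starting fluorescence stays within three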;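 also: channel opened by potassium depolarization with thallium stimulus after 20 min compound exposure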
KCNK3 block = human KCNK3 channel inhibitors, primary screen, CHO cells, FluxOR thallium flux, B-score; Potassium channel subfamily K member 3 (Homo sapiens), O14649; FluxOR fluorescence; hits give low values; B-score at 10 µM; hit rate 0.84% among 340,000; AID 602410, 2012;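 active = B-score under library mean minus 4 SD, starting fluorescence ratio at most library mean plus 5 SD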;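 also: more negative B-score means stronger inhibition of thallium flux through KCNK3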
Target sequence (O14649 whole entry, looked up): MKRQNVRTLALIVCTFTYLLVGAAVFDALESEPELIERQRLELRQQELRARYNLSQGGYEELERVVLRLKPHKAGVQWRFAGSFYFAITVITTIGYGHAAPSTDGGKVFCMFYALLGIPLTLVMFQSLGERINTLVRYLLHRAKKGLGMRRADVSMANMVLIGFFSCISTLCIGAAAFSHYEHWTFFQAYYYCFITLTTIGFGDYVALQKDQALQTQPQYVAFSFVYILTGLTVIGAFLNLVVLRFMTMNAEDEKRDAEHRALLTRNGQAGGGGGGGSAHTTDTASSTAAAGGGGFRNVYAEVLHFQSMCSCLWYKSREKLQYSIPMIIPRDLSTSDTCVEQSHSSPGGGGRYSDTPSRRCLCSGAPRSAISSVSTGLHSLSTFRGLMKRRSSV
KCNQ1 pot = potentiators or activators of KCNQ1 channel, primary screen, cell-based, thallium flux, high-throughput. AID 2648, 2010. Potassium voltage-gated channel subfamily KQT member 1 (Homo sapiens), P51787. hit rate 0.35% among 310,000. CHO-K1 KCNQ1, thallium flux FluxOR fluorescence; hits give high values. B-score at 10 µM;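 active = fluorescence ratio B-score, a plate-corrected score, at least three library SD, with initial intensity B-score within 5 SD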
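Doses: Single concentration per compound, DMSO matched to controls | Test system: KCNQ1-transfected CHO-K1 cells | Timing: 90 min dye loading and 20 min compound exposure, both at room temperature | Measured by: Kinetic FluxOR thallium fluorescence, 10-s 1-Hz baseline, 110-s post-stimulus read | Medium: Assay buffer with matched DMSO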
Kir21 inh = inhibitors of mouse Kir2.1 inward-rectifier potassium channel. Inward rectifier potassium channel 2 (Mus musculus), P35561. HEK293-Kir2.1, FluxOR thallium flux fluorescence; hits give low values. B-score at 10 µM. hit rate 0.85% among 310,000;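 active = fluorescence ratio B-score at or below minus 3 SD of library scores, with starting-brightness B-score within 2 SD, cut at about -4.2 in these data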;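 also: channel flux triggered by added potassium and thallium sulfate stimulus; B-score of peak minus minimum fluorescence over baseline after thallium stimulus; more negative B-score means stronger Kir2.1 block with less thallium influx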
KCNK9 block = KCNK9 potassium channel inhibitors, primary screen, HEK293 cells, thallium flux. Potassium channel subfamily K member 9 (Homo sapiens), Q9NPC2. FluxOR thallium flux fluorescence; hits give low values. B-score at 10 µM. hit rate 1.2% among 310,000. AID 488922, 2010;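 active = ratio B-score over 3 SD below the library mean, with starting fluorescence within 5 SD of its mean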;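 also: negative B-score means less thallium flux so channel inhibition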
hERG rescue = hERG rescue from dofetilide block, primary screen, cell-based, CHO-hERG, FluxOR thallium flux, dofetilide IC70. Voltage-gated inwardly rectifying potassium channel KCNH2 (Homo sapiens), Q12809. dofetilide IC70 present. activation (rescue from dofetilide block), less the hit threshold, % at 10 µM. hit rate 0.51% among 310,000;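 active = activation above the mean of controls blocked by dofetilide plus 5 SD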;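 also: thallium influx through hERG after potassium depolarization seen as dye fluorescence rise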
KCNK9 inh conf = KCNK9 potassium channel inhibitors, confirmation, HEK293 cells, thallium flux, duplicate | shares compounds with KCNK9 block | FluxOR thallium flux fluorescence | inhibition, % at 10 µM | hit rate 43% among 4,900 | AID 492992, 2010;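 active = thallium signal inhibited by more than 5 SD of the compound-free buffer control wells, on both duplicate plates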;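 also: 0% = assay buffer control wells without compound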
Kir21 sel = mouse Kir2.1 channel inhibition, confirmation, selectivity assay for KCNK9 modulator project, cell-based, HEK293, thallium flux; hit rate 4% among 4,900; Kir2.1 cells, FluxOR thallium flux fluorescence; shares compounds with KCNK9 block; AID 492993, 2010; inhibition, % at 10 µM;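 active = thallium signal drop more than 5 SD beyond the mean of the no-compound control wells, seen in both duplicate plates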;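 also: signal is fluorescence rise after thallium addition divided by baseline fluorescence; plate controls were assay buffer only for no effect and full block by chlorpromazine control for full effect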
HEK293 Tl ctr = thallium flux in non-induced HEK293 cells, confirmation, counter-screen for KCNK9 inhibitor project, cell-based, second counter screen, non-induced KCNK9-HEK293; shares compounds with KCNK9 block; FluxOR thallium flux; inhibition, % at 10 µM; hit rate 40% among 4,900; AID 492997, 2010;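 active = thallium signal drop beyond 5 SD of the untreated control mean, on both duplicate plates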;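 also: plate controls were buffer only IC0 wells for no effect and SID17386958 at its maximal inhibitory level for full effect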
The depositor's hits bear a star; i = inactive; . = not tested or not shown. Hits are enriched below; roughly 3.8% of the tested compounds scored in any of these assays.

SMILES	KCNQ1 block	KCNK3 block	KCNQ1 pot	Kir21 inh	KCNK9 block	hERG rescue	KCNK9 inh conf	Kir21 sel	HEK293 Tl ctr
CN(C)S(=O)(=O)c1cccc(NC(=O)CN2C(=O)NC(CCc3ccccc3)C2=O)c1 (stereo not drawn)	i	i	i	0.55	i	-19.9	.	.	.
Cc1ccc(S(=O)(=O)c2cccc(S(=O)(=O)N3CCCC3)c2)cc1S(=O)(=O)N1CCCC1	i	i	i	-0.69	-15.8*	-7.9	31.5%*	i	26.0%*
O=C1NC(=O)/C(=C/c2ccc(N3CCOCC3)o2)N1	i	i	i	0.96	i	-6.3	.	.	.
CC1(C)Cc2ccccc2C(N/N=C/c2ccc(Cl)cc2)=N1	i	i	i	-0.03	i	-12.5	i	i	i
O=C(NCC(c1ccco1)N1CCN(c2ccc(F)cc2)CC1)C1CCCCC1 (stereo not drawn)	i	i	i	1.23	-13.7*	-8.6	43.5%*	i	38.5%*
O=C(O)c1cc(NN=Nc2ccc(Br)cc2)cc([N+](=O)[O-])c1	i	i	i	0.89	i	-11.4	i	i	i
CCOC(=O)C1=C(c2ccccc2)NC(SCC(=O)Nc2ccc(C)cc2)=C(C#N)C1c1ccco1 (stereo not drawn)	i	i	i	2.3	i	3.2	.	.	.
CCn1cc(C(=O)N2CCCC(C(=O)c3ccc4ccccc4c3)C2)cn1 (stereo not drawn)	i	i	i	1.85	i	-3.2	i	i	i
CC[N+](C)(C)CC/C=C1/c2ccccc2Sc2ccc(Cl)cc21	i	i	i	1.89	i	-6.0	.	.	.
COc1ccc(CCNC(=O)Cn2cccc2C(=O)c2ccccc2)cc1OC	i	i	i	1.09	i	-4.8	.	.	.
CCOCCOC(=O)Cn1cnc2scc(-c3ccc(C)cc3)c2c1=O	i	i	i	1.53	i	-5.4	i	i	i
Cc1cc(NC(=O)c2ccc(Cl)cc2)c(C)cc1O	i	i	i	1.77	i	-7.2	.	.	.
CCOC(=O)C1(C)NC(c2cccc(C)c2)C2C(=O)N(c3ccccc3)C(=O)C21 (stereo not drawn)	i	i	i	0.4	i	-10.6	i	i	i
NC(=O)CC(NC(=O)c1ccc(Cl)cc1)C(=O)NCCc1ccc(S(N)(=O)=O)cc1 (stereo not drawn)	i	i	i	0.5	i	-6.8	.	.	.
O=C(C1=NN[C@@H]2C(=O)N(Cc3ccccc3)C(=O)[C@H]12)c1ccc(F)cc1	i	i	i	-1.33	i	-7.3	.	.	.
COC(=O)[C@]1(Cc2ccccc2)N[C@H](c2ccc(-c3ccc(F)cc3)cc2)[C@@H]2C(=O)N(C)C(=O)[C@@H]21	i	i	i	-0.75	i	-5.2	.	.	.
Cc1cccc(C(=O)O)c1NC(=O)Cc1cccc2ccccc12	i	i	i	0.06	i	-6.2	.	.	.
COCCN(C(=O)CSc1nc2ccccc2c(=O)n1CCOC)c1c(N)n(Cc2ccccc2)c(=O)[nH]c1=O	i	i	i	1.43	i	-4.7	.	.	.
Cc1ccc(SCCNC(=O)/C=C/c2cccc([N+](=O)[O-])c2)cc1	i	i	i	0.22	i	-5.2	i	i	i
CCOc1ccc(NC(=O)CN(C)C(=O)c2c(C)nn(Cc3ccccc3Cl)c2C)cc1OCC	.	i	.	.	.	.	.	.	.
Cc1ccccc1NC(=O)c1nn(C)c(C(=O)Nc2ccccc2C)c1[N+](=O)[O-]	i	i	i	1.81	i	-2.1	.	.	.
CCc1cccc(NC(=O)c2cccc(S(=O)(=O)N3CCN(C)CC3)c2)c1	i	i	i	0.04	i	-4.9	.	.	.
Cc1ccc(NC(=O)CSCc2n[nH]c(=O)[nH]2)c(Br)c1	i	i	i	1.26	i	-4.2	.	.	.
COC(=O)C(C(=O)OC)C(CC(=O)c1ccc(Br)cc1)c1ccccc1 (stereo not drawn)	.	i	.	.	.	.	.	.	.
CCOC(=O)C(C(C)=O)c1c(Br)c(O)c(O)c2c(C(=O)c3ccc(C)cc3)coc12 (stereo not drawn)	9*	i	i	0.93	-14.9*	-8.5	70.5%*	i	46.5%*
SMILES	KCNQ1 block	KCNK3 block	KCNQ1 pot	Kir21 inh	KCNK9 block	hERG rescue	KCNK9 inh conf	Kir21 sel	HEK293 Tl ctr
Oc1ccc(N2CCN(c3nc(-c4cccs4)nc4ccccc34)CC2)cc1	i	i	i	0.91	-8.41*	-11.9	i	i	i
CCOc1ccc(S(=O)(=O)N2CCN(CC)CC2)cc1NC(=O)c1ccccc1F	i	i	i	0.3	i	-4.4	.	.	.
COc1ccc(CNC(=O)C(c2ccc(C)cc2)N(Cc2cccs2)C(=O)c2ccc3c(c2)OCCO3)cc1 (stereo not drawn)	i	i	i	0.72	i	-17.1	i	i	i
O=[N+]([O-])c1ccc(C(=S)N2CCC(Cc3ccccc3)CC2)cc1	i	i	i	1.22	-12.7*	-6.5	i	i	i
O=C(CCc1nnc(COc2ccccc2)o1)NC1(c2ccccc2)CC1	i	i	i	-0.79	i	-6.2	.	.	.
CCCCSc1nnc2n(CCc3ccccc3)c(=O)c3c4c(sc3n12)COC(C)(C)C4	i	i	i	0.33	i	-16.1	i	i	i
CCCCC(CC)C(=O)Nc1ncc([N+](=O)[O-])s1 (stereo not drawn)	i	i	i	-0.06	i	-17.1	.	.	.
COc1ccc(C(=O)COC(=O)Cn2[nH]c(=O)c3ccccc3c2=O)c(OC)c1	i	i	i	1.08	i	-12.8	.	.	.
O=C(NCc1cccnc1)c1cccc(NS(=O)(=O)c2ccc(Br)cc2)c1	i	i	i	0.62	i	-9.8	.	.	.
COC(=O)C(Cc1ccc(OC(=O)c2ccc(C)cc2)cc1)N1Cc2ccccc2C1=O (stereo not drawn)	i	i	i	0.89	i	-3.9	i	i	i
O=[N+]([O-])c1ccc(Oc2c(F)c(F)nc(N3CCCC3)c2F)cc1	7*	i	i	-0.8	i	-4.0	i	i	i
